In general, Ki refers to a measure of affinity in units of concentration, obtained from inhibition or displacement. Usually inhibition stands for the percentage by which the read-out fell short of the control. Usually IC50 stands for the midpoint of a concentration-inhibition curve. The EC50 is the concentration giving half of the maximal effect. By Emax is commonly meant the maximal effect, on the per cent scale that the assay sets.

Activity calls are given as the source filed them. The rule behind the calls is not given here.

Experimental findings from ChEMBL document CHEMBL2331343 (Bioorg Med Chem, 2013) are described below.

Data set [1] concerns the target T1, 5-hydroxytryptamine receptor 1A (Homo sapiens, UniProt P08908).
T1 sequence (P08908 whole entry): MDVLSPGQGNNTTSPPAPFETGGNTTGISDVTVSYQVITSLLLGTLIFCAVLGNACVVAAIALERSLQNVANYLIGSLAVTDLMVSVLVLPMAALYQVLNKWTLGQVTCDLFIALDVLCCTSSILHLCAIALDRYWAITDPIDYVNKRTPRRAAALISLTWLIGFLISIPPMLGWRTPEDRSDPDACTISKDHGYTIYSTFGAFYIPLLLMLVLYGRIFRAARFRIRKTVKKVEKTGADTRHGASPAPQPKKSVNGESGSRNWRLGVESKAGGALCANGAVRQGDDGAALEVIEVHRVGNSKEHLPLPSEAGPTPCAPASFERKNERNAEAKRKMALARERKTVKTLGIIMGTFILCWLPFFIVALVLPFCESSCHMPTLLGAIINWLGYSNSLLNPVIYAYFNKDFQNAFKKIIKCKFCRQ
The experiment in a line: Displacement of [3H]8-OH-DPAT from 5-HT1A receptor (unknown origin) expressed in HEK293 cells by liquid scintillation counter. It is filed as cell-based. For orientation: Displacement assays read how much labelled ligand stays bound in the presence of the test substance.

The target in data set [2] is T2, D(1A) dopamine receptor (Homo sapiens, UniProt P21728). The data set can be described thus: Displacement of [3H]SCH23390 from dopamine D1 receptor (unknown origin) expressed in human HEK293 cells by liquid scintillation counter. It is filed as cell-based. The essentials: (§1)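 Stably transfected HEK293T D1 membranes, […], duplicate incubation 50 min at 30 °C with [3H]SCH23390 in 50 mM Tris, 4 mM MgCl2, pH 7.4. Nonspecific binding with 10 μM SCH23390. GF/B filtration, scintillation counting.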
T2 sequence (P21728 whole entry): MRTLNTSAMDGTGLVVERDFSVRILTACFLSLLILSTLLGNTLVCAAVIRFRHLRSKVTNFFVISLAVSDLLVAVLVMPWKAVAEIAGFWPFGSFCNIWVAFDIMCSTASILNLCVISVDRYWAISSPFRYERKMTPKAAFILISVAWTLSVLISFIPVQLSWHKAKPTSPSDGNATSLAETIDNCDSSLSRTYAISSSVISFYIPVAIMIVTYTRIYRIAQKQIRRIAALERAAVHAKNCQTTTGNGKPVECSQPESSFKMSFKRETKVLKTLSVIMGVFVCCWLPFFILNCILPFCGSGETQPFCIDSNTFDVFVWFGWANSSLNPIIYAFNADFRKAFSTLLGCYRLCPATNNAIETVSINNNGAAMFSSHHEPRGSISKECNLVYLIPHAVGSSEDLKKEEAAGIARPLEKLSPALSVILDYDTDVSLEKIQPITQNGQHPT

Data set [3] addresses 5-hydroxytryptamine receptor 2A (Homo sapiens, UniProt P28223). The experiment in a line: Inhibition of [3H]Ketanserin binding to 5-HT2A receptor (unknown origin) expressed in HEK293 cells at 10 uM by liquid scintillation counter relative to control. It is filed as cell-based. The essentials:
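Membranes of HEK293T stably transfected with 5-HT2A, […], incubated in duplicate 15 min at 37 °C with [3H]ketanserin in 50 mM Tris, 4 mM MgCl2, pH 7.4. […] GF/B filtration, cold wash, scintillation counting.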

Data set [4] has as its target T2, D(1A) dopamine receptor. The data set can be described thus: Antagonist activity at dopamine D1 receptor (unknown origin) expressed in HEK293 cells assessed as inhibition of [35S]GTPgammaS binding by scintillation proximity assay. The data set is classed as functional, cell-based.
Data set [5] addresses T2, D(1A) dopamine receptor. The experiment in a line: Inhibition of [3H]SCH23390 binding to dopamine D1 receptor (unknown origin) expressed in human HEK293 cells at 10 uM by liquid scintillation counter relative to control. The data set is classed as cell-based. In a few lines:
as §1

In data set [6] the target is T3, 5-hydroxytryptamine receptor 1A (Homo sapiens) (UniProt P08908).
T3 sequence (whole entry): T1 sequence (P08908 whole entry)
The experiment in a line: Inhibition of [3H]8-OH-DPAT binding to 5-HT1A receptor (unknown origin) expressed in HEK293 cells at 10 uM by liquid scintillation counter relative to control. The data set is classed as cell-based. In a few lines: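 Membranes of HEK293T stably transfected with 5-HT1A, […], incubated in duplicate 50 min at 30 °C with [3H]8-OH-DPAT in 50 mM Tris, 4 mM MgCl2, pH 7.4. Nonspecific binding with 10 μM WAY100635. Filtration on GF/B, cold Tris/EDTA wash, scintillation counting.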

In data set [7] the test system is Rattus norvegicus. The data set can be described thus: In vivo agonist activity at 5-HT1A receptor in Sprague-Dawley rat DA neuron assessed as increase in firing rate at 1 mg/kg, iv. The data set is classed as functional. The essentials:
(§2)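 Male Sprague-Dawley rats under chloral hydrate anesthesia (400 mg/kg ip) at 37 °C. Single-unit recording of VTA DA neurons by glass microelectrode. Raclopride 0.1 mg/kg given first, then compound 1 mg/kg. Firing rate and bursts analysed every 10 s as % of post-raclopride baseline. n = 5, paired t-test.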

The subject of data set [8] is Rattus norvegicus. The data set can be described thus: In vivo agonist activity at 5-HT1A receptor in WAY100635 pre-treated Sprague-Dawley rat DA neuron assessed as increase in bursts at 1 mg/kg, iv. The data set is classed as functional, organism-based. Also noted: dose 1 mg/kg. In a few lines:
(§3)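 Anesthetized (chloral hydrate) Sprague-Dawley rats given raclopride, then WAY100635 before compound 1 mg/kg. VTA DA neuron single-unit firing rate and bursts analysed every 10 s as % of post-raclopride baseline. n = 5, paired t-test.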

Data set [9] concerns Rattus norvegicus. The data set can be described thus: In vivo agonist activity at 5-HT1A receptor in Sprague-Dawley rat DA neuron assessed as increase in firing rate at 1 mg/kg, iv in presence of WAY100635. The data set is classed as functional, organism-based. Also on record: dose 1 mg/kg. The essentials:
(§4)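 VTA DA neuron single-unit recording in chloral hydrate-anesthetized Sprague-Dawley rats after raclopride 0.1 mg/kg. Compound 1 mg/kg was followed by WAY100635 1.0 mg/kg. Firing rate and bursting were analysed in 10 s bins relative to the post-raclopride baseline.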

Data set [10] deals with Rattus norvegicus. The experiment in a line: Antipsychotic activity in Sprague-Dawley rat schizophrenia model assessed as inhibition of PCP-induced hyperlocomotion at 2.5 mg/kg, ip administered 10 mins prior testing […]. The data set is classed as functional, organism-based. Also on record: dose 2.5 mg/kg.
The subject of data set [11] is Rattus norvegicus. The data set can be described thus: Effect on baseline startle reactivity in Sprague-Dawley rat schizophrenia model at 5 mg/kg, ip administered 10 mins prior testing monitored for 5 mins. Also noted: dose 5 mg/kg, route intraperitoneal. To be noted: in vivo. The data set is classed as ADME, organism-based. In a few lines:
(§5)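 Male Sprague-Dawley rats were pretreated ip with saline or compound 10 min before PCP (5 mg/kg, ip). Acoustic startle was tested 5 min after PCP, following 3 min acclimation: 40 ms, 120 dB pulse with prepulse trials, 74 dB background, 15–25 s intertrial interval, session about 20 min. %PPI = [1 − (prepulse+pulse)/(pulse alone)]×100. Startle = mean of pulse-alone trials, first 3 excluded.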

Data set [12] concerns the target T2, D(1A) dopamine receptor. The data set can be described thus: Agonist activity at dopamine D1 receptor (unknown origin) expressed in HEK293 cells assessed as stimulation of [35S]GTPgammaS binding by scintillation proximity assay. It is filed as functional, cell-based.
Data set [13] has as its system Rattus norvegicus. The experiment in a line: Antipsychotic activity in ip dosed Sprague-Dawley rat schizophrenia model assessed as inhibition of PCP-induced hyperlocomotion administered 10 mins prior testing monitored for 5 mins. It is filed as functional, organism-based. In a few lines: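 Male Sprague-Dawley rats (230–280 g) given saline or compound ip 10 min before PCP 5 mg/kg. Starting 5 min after PCP, rats were video-tracked in a 40×40×45 cm open field for 30 min. Total distance recorded; n = 6–12 per group; one-way ANOVA with Tamhane post hoc test.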

The test system of data set [14] is Rattus norvegicus. The data set can be described thus: In vivo agonist activity at 5-HT1A receptor in Sprague-Dawley rat DA neuron assessed as increase in bursts at 1 mg/kg, iv. The data set is classed as functional, organism-based. Also on record: dose 1 mg/kg. The essentials: as §2
In data set [15] the target is T4, D(2) dopamine receptor (Homo sapiens, UniProt P14416). Particulars: HEK293, at 10 µM.
T4 sequence (P14416 whole entry): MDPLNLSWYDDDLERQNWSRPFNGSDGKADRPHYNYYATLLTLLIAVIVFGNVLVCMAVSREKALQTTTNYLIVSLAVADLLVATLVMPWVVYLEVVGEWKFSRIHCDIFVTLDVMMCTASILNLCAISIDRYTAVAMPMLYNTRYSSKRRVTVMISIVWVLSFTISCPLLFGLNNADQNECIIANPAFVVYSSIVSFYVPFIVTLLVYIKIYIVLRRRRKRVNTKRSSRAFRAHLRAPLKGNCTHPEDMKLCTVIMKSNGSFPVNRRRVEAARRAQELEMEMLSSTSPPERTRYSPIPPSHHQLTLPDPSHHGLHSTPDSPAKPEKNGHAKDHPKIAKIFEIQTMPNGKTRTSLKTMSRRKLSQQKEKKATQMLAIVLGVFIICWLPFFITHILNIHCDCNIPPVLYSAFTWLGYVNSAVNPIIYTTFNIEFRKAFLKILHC
Data set [16] relates to Rattus norvegicus. The data set can be described thus: Effect on prepulse inhibition in Sprague-Dawley rat schizophrenia model at 5 mg/kg, ip administered 10 mins prior testing monitored for 5 mins. The data set is classed as ADME, organism-based. Also on record: dose 5 mg/kg, route intraperitoneal. Particulars: in vivo. In a few lines:
as §5

Data set [17] addresses T4, D(2) dopamine receptor. The data set can be described thus: Displacement of [3H]spiperone from dopamine D2 receptor (unknown origin) expressed in human HEK293 cells by liquid scintillation counter. It is filed as cell-based.
Data set [18] concerns the target T3, 5-hydroxytryptamine receptor 1A (Homo sapiens). The data set can be described thus: (§6) Agonist activity at 5-HT1A receptor (unknown origin) expressed in HEK293 cells assessed as […] of [35S]GTPgammaS binding by scintillation proximity assay. The data set is classed as functional, cell-based. On the technique in general: Binding of GTPγS marks nucleotide exchange on a G protein.

In data set [19] the target is T1, 5-hydroxytryptamine receptor 1A. Described as §6. The data set is classed as functional, cell-based.
In data set [20] the test system is Rattus norvegicus. The experiment in a line: Antipsychotic activity in Sprague-Dawley rat schizophrenia model assessed as effect on 120 db noise-induced absolute acoustic startle responses at 5 mg/kg, ip administered 10 mins prior testing monitored for 5 mins. It is filed as functional, organism-based. Also on record: dose 5 mg/kg. In a few lines:
as §5

Data set [21] has as its system Rattus norvegicus. The data set can be described thus: In vivo agonist activity at 5-HT1A receptor in WAY100635 pre-treated Sprague-Dawley rat DA neuron assessed as increase in firing rate at 1 mg/kg, iv. The data set is classed as functional, organism-based. Also noted: dose 1 mg/kg. In a few lines: as §3
Data set [22] concerns Rattus norvegicus. The data set can be described thus: In vivo agonist activity at 5-HT1A receptor in Sprague-Dawley rat DA neuron assessed as increase in bursts at 1 mg/kg, iv in presence of WAY100635. It is filed as functional, organism-based. Also noted: dose 1 mg/kg. The essentials: as §4
In data set [23] the test system is Rattus norvegicus. The experiment in a line: Antipsychotic activity in Sprague-Dawley rat schizophrenia model assessed as inhibition of PCP-induced prepulse inhibition at 5 mg/kg, ip administered 10 mins prior testing monitored for 5 mins. It is filed as functional, organism-based. Also on record: dose 5 mg/kg. The essentials: as §5
Data set [24] concerns the target T4, D(2) dopamine receptor.
Data set [25] concerns Rattus norvegicus. The data set can be described thus: Antipsychotic activity in Sprague-Dawley rat schizophrenia model assessed as inhibition of PCP-induced prepulse inhibition at 10 mg/kg, ip administered 10 mins prior testing monitored for 5 mins. It is filed as functional, organism-based. Also on record: dose 10 mg/kg. The essentials: as §5
The test system of data set [26] is Rattus norvegicus. The data set can be described thus: Antipsychotic activity in Sprague-Dawley rat schizophrenia model assessed as inhibition of PCP-induced hyperlocomotion at 10 mg/kg, ip administered 10 mins prior testing […]. Also on record: dose 10 mg/kg. It is filed as functional, organism-based.

Chain of 5-hydroxytryptamine receptor 2A (P28223 whole entry): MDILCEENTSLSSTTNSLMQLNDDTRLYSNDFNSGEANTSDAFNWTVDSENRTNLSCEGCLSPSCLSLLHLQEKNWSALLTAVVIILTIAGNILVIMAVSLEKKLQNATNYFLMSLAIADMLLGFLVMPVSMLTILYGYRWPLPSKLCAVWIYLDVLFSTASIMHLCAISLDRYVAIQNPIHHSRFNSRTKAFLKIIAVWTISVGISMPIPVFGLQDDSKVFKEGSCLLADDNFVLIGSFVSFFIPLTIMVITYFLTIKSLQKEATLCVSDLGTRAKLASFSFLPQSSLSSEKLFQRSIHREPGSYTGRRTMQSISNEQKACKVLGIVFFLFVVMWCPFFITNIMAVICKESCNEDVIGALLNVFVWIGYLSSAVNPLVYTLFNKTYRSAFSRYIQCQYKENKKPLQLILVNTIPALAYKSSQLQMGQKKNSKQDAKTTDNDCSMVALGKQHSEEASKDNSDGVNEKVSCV

Turning to `COc1cc2c(cc1OC)[C@@H]1Cc3ccc(O)c(OC)c3CN1CC2`, the Ki in [1] was determined as 149 nM; in data set [2] it was 50 nM; in data set [17], 305 nM. Also, the inhibition in data set [3] is 68.8%; in data set [5], 98.8%; in [6], 97.4%; in [13], “Dose-dependent effect”; in data set [15], 88.8%. The IC50 in [4] was 21300 nM; in [24], 18700 nM. The figures for the Activity in data set [7], in data set [11] and in data set [16] were 128.3%, “Non-toxic” and “Non-toxic”, respectively. Also, the result in data set [8], in [9], in [20], in data set [21] and in data set [22] was inactive. The inhibition result in data set [10] and in data set [23] was “Active” each time. For the same compound, the EC50 in data set [12] is 1350 nM; in data set [19] it was 190 nM. In addition, the result in [14] was Active. Further, the Emax in data set [18] was determined as 156%.
As to `COc1c(O)ccc2c1CN1CCc3cc4c(cc3[C@@H]1C2)OCO4`, the Ki in data set [1] is 908 nM; in data set [2], 6.3 nM; in [17], 145 nM. Besides, the inhibition in data set [3] was 73.6%; in [5] it was 99.7%; in data set [6], 95.7%; in [13], “Dose-dependent effect”; in [15], 92.8%. In addition, the IC50 was found to be 17400 nM in [4] and 1000 nM in [24]. Also, the inhibition result in data set [25], in [23] and in data set [26] was “Active” in each case. Moreover, the Activity entry in [11] is given as “Non-toxic”. Moreover, the results for the EC50 in [12] and in [19] were 16000 nM and 13500 nM, respectively. Also, in [18], the Emax was 80.7%. Also, in data set [20], the result was inactive.
